Assays:
[1] = test system: SNU-5 tumors; assay: SNU-5 xenograft tumor growth; type: in vivo, mice; settings: 14 days, oral
Summary of the method: (§1)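 Human tumour cells inoculated into the rear flank. Mice randomised at mean volumes of ~200 mm3 (Hs 746T), ~120 mm3 (MDA-MB-231), ~100 mm3 (NCI-H441) or ~90 mm3 (SNU-5). Oral gavage once daily with test compound or vehicle. Tumour volume and body weight measured at least twice weekly. […], using mean volumes at extraction and dosing start.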

[2] = test system: panel of 405 protein kinases; assay: KinaseProfiler 33P radiometric kinase assay, panel; type: biochemical
Summary of the method: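 Radiometric 33P-phosphoryl transfer assay measuring catalytic activity of recombinant active kinase domains across the profiling panel.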

[3] = test system: human xenograft murine models; assay: Murine xenograft models overall; type: in vivo, mice; settings: after 14 days of daily 10 mg/kg treatments
Summary of the method: as §1

[4] = humans; preliminary phase I data (NCT03845166); cited from earlier work
[5] = test system: CT26 tumors; assay: CT26 syngeneic colorectal cancer survival model; type: in vivo, mice; settings: XL092 30 mg/kg orally once a day, anti-PD-1 10 mg/kg every 3–4 days i.p.
Summary of the method: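 CT26 syngeneic mice randomised at ~90 mm3. Treatment: oral test compound 30 mg/kg once daily for 34 days, with or without anti-PD-1 antibody (10 mg/kg i.p. every 3–4 days for 5 weeks, diluted in sterile PBS), or vehicle. Animals sacrificed at tumour volume 2,500 mm3; survival analysed by Kaplan–Meier.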

[6] = test system: Hs 746T tumors; assay: Hs 746T xenograft tumor growth; type: in vivo, mice; settings: 12 days, oral
Summary of the method: as §1

[7] = test system: primary human CD14+ monocyte-derived M2 macrophages; assay: Macrophage M2 to M1 repolarization; type: cell-based; settings: 2, 4, and 6 μmol/L XL092 for 7 days; 5 donors
Summary of the method: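 CD14+ monocytes (1.0 × 10^6 cells/mL) differentiated 6 days into M2 macrophages, then cryopreserved. Thawed cells seeded at 2.0 × 10^5/well in M2 differentiation medium and exposed to 2, 4 or 6 μmol/L for 7 days at 37°C, 5% CO2, with medium and compound renewed on day 4; triplicate per donor, 5 donors. After Fc block, stained with anti-CD163 and 7-AAD. Viable CD163−/CD163+ ratio expressed as fold change versus DMSO.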

[8] = biological target: T1, AXL (Homo sapiens, UniProt P30530); assay: Inhibition of receptor phosphorylation, ELISA, A-172 cells/GAS6; type: cell-based
T1 sequence (P30530 26-894): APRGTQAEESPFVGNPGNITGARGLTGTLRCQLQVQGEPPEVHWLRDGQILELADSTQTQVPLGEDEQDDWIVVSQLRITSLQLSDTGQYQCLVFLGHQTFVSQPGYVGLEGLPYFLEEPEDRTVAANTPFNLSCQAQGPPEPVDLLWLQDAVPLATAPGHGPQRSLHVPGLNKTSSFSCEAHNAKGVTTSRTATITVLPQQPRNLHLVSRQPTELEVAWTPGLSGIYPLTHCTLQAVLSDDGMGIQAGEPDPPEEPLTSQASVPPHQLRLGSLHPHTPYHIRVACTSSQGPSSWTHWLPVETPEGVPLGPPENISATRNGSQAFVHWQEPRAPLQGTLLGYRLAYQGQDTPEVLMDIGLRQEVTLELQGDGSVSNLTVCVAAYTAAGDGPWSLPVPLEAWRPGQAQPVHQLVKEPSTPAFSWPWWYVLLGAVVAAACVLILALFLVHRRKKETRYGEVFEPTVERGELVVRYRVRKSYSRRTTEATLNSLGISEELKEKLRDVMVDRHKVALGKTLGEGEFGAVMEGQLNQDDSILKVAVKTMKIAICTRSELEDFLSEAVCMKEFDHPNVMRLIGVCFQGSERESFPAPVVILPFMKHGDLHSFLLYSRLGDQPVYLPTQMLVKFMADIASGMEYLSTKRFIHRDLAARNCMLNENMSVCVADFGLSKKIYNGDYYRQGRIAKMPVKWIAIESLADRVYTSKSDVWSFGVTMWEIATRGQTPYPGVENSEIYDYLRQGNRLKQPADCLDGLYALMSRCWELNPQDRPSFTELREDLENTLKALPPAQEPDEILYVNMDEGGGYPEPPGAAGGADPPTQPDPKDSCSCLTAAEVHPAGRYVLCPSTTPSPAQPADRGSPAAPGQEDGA

[9] = test system: MDA-MB-231 tumors; assay: MDA-MB-231 xenograft tumor growth; type: in vivo, mice; settings: 14 days, oral
Summary of the method: as §1

[10] = test system: peripheral leukocytes; assay: Peripheral immunocytes by flow cytometry in MC38 tumor-bearing mice; type: in vivo; settings: 7 days, XL092 30 mg/kg
Summary of the method: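 Female C57BL/6 mice (5–6 weeks) inoculated s.c. with 1 × 10^6 MC38 cells, randomised at ~200 mm3. […] single-cell suspensions surface-stained with a lineage panel plus fixable viability dye. Medians compared by Mann–Whitney U.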

With CNC(=O)c1cc2c(Oc3ccc(NC(=O)C4(C(=O)Nc5ccc(F)cc5)CC4)cc3)ccnc2cc1OC [XL092] the Tumor growth inhibition ([1]; 3 mg/kg/day) was 54.2%, the Tumor growth inhibition ([1]; 10 mg/kg/day) was 94.7% and the “activity against serine or threonine kinases” value ([2]; kinase profiling) was “No activity”. For the same molecule, the “inhibition of additional RTKs and TKs” value ([2]; single concentration of 1 μmol/L, panel of 405 protein kinases) was at least 70%, the “TGI (summary over several models)” value [3] was at least 70% and the half-life [4] was “approximately 24 hours”. The “survival to the end of the 34-day dosing regimen” value [5] was 20%, the Tumor growth inhibition ([6]; 1 mg/kg/day) was 10.1% and the Tumor growth inhibition ([6]; 3 mg/kg/day) was 35.6%. For the same molecule, the Tumor growth inhibition ([6]; 10 mg/kg/day) was 70.2%, the Tumor growth inhibition ([6]; 30 mg/kg/day) was 94.9% and the “M1 (CD163-negative) to M2 (CD163-positive) ratio” value [7] was “dose-dependent increases”. It also gave an IC50 [8] of 3.89 ± 1.61 nM, a Tumor growth inhibition ([9]; 3 mg/kg/day) of 73.6% and a Tumor growth inhibition ([9]; 10 mg/kg/day) of 78.6%. For the same molecule, the “peripheral CD4+ T cells relative to vehicle” value [10] was “significant increases”, the “peripheral B cells relative to vehicle” value ([10]; antibodies 5 mg/kg) was “significant increases” and the “peripheral myeloid cells relative to vehicle” value ([10]; antibodies 5 mg/kg) was “significant decreases”.
